The structures appear in SMILES notation.

As a reminder, the IC50 is the point on the concentration scale where inhibition reaches its midpoint. By inhibition is commonly meant the relative decrease from the control value, in per cent.

Test [1] concerns the target T1, Aminopeptidase N (Plasmodium falciparum FcB1/Columbia, UniProt O96935).
T1 sequence (O96935 whole entry): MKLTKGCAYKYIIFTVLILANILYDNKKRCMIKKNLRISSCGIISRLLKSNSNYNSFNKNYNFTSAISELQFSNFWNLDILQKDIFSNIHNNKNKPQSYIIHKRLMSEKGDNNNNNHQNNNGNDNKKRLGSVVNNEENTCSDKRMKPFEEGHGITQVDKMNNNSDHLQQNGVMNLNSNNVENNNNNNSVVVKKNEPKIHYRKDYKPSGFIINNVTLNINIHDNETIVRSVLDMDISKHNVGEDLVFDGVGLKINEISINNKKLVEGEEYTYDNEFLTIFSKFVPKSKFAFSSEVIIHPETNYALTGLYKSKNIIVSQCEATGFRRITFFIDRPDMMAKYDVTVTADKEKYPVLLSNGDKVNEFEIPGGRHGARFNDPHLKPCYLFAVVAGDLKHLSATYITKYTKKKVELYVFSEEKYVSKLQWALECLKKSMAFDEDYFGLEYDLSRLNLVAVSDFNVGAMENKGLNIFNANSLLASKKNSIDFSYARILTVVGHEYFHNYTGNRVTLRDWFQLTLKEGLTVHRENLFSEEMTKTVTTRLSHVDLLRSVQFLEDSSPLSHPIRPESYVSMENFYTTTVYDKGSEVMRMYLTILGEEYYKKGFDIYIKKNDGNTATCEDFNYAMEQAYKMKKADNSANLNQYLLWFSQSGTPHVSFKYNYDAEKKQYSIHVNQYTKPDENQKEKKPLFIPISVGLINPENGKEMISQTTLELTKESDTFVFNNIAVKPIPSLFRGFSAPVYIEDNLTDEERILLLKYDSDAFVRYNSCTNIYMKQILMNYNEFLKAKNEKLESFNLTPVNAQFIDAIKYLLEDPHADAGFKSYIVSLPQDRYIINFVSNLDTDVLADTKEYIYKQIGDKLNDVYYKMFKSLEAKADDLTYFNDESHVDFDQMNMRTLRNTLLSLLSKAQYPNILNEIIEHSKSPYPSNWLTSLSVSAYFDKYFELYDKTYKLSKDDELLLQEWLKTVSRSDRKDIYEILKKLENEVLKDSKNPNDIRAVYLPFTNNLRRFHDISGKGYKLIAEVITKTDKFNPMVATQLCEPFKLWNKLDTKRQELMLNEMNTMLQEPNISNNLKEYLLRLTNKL
The test can be described thus: Inhibition of Plasmodium falciparum FcB1 M1 aminopeptidase. The method in brief:
(§1)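 Native enzyme purified from P. falciparum FcB1, diluted 10-fold in 25 mM Tris-HCl pH 7.4. Preincubated with inhibitor for 10 min at room temperature, then Leu-pNA substrate added (0.3 mM stock, Km 0.099 mM). Kinetics followed at 405 nm at room temperature. Initial velocities normalized to a no-inhibitor control. Single-point screen at 10 µM; IC50 from velocity versus inhibitor concentration curves. Bestatin used as reference.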

The target of test [2] is T2, Aminopeptidase N (Sus scrofa) (UniProt P15145).
T2 sequence (whole entry): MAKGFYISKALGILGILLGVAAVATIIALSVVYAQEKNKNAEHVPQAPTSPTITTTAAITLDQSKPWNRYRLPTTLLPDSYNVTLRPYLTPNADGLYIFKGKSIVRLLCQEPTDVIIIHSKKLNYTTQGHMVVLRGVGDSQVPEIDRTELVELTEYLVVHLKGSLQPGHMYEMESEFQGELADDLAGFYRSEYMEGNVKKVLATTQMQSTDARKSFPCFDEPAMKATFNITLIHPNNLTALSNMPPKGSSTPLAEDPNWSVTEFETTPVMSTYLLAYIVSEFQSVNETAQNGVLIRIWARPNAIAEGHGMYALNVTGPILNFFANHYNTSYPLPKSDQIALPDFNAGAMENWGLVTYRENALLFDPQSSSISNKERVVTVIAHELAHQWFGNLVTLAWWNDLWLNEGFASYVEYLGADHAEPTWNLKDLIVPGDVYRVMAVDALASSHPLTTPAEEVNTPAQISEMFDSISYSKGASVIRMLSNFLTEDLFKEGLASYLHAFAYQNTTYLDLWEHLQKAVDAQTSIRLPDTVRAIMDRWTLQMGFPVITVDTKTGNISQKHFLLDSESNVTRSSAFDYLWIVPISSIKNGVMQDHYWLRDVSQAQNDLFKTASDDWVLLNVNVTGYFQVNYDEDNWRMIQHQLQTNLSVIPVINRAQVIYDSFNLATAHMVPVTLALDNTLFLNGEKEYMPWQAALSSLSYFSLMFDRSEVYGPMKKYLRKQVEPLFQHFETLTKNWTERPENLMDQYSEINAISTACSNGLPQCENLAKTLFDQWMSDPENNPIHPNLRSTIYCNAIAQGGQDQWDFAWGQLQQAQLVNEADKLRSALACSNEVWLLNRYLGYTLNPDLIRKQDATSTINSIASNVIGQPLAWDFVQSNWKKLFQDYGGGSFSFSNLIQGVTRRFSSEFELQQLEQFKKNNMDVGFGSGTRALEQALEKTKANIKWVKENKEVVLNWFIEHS
The test can be described thus: Inhibition of pig kidney microsomal APN at 10 uM. The gist of the method: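 Porcine kidney microsomal APN (ammonium sulfate suspension) diluted 600-fold in 25 mM Tris-HCl pH 7.4. Preincubated with inhibitor for 10 min at room temperature, then Leu-pNA added (0.3 mM stock). Hydrolysis followed at 405 nm at room temperature. Rates normalized to a no-inhibitor control. Single point at 10 µM; IC50 from concentration-velocity curves. Bestatin used as reference.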

Test [3] deals with T3, Aminopeptidase N (Plasmodium falciparum FcB1/Columbia) (UniProt O96935).
T3 sequence (whole entry): T1 sequence (O96935 whole entry)
The test can be described thus: Inhibition of Plasmodium falciparum FcB1 M1 aminopeptidase at 10 uM. The gist of the method: as §1

As for `O=C(NO)C(Cc1ccccc1)C(=O)NCCc1ccccc1` (stereo unspecified), half-maximal inhibition in test [1] (IC50) required 1010 nM. Further, the inhibition in test [2] came out at 70%; in test [3] it was 82%.

`O=C(NO)C(Cc1cccc(Oc2ccccc2)c1)C(=O)N1CCc2ccccc2C1` (stereo unspecified): the IC50 in test [1] was 966 nM. In addition, the inhibition was 84% in test [2] and 100% in test [3].

For `CC(C)CC(C(=O)NO)C(=O)NCCCCc1ccccc1` (stereo unspecified), the IC50 in test [1] amounted to 1150 nM. The values for the inhibition in test [2] and in test [3] were 92% and 87%, respectively.

`O=C(NO)C(Cc1cccc(Oc2ccccc2)c1)C(=O)NCCCc1ccccc1` (stereo unspecified) returned a 50% inhibitory concentration (IC50) in test [1] of 527 nM. Moreover, the inhibition in test [2] stood at 89%; in test [3] it was 93%.

For `O=C(NO)C(Cc1ccccc1)C(=O)NCCCc1ccccc1` (stereo unspecified), the midpoint of inhibition in test [1], the IC50, lay at 125 nM. The inhibition in test [2] stood at 84%; in test [3], 94%.

`O=C(NO)C(Cc1cccc(Oc2ccccc2)c1)C(=O)N1CCC(Cc2ccccc2)CC1` (stereo unspecified) registered an IC50 in test [1] of 248 nM. Besides, the inhibition in test [2] was 65%; in test [3] it was 97%.

`CC(C)CC(C(=O)NO)C(=O)NC1CCCc2ccccc21` (stereo unspecified): the IC50 in test [1] was 109 nM.

For the compound `O=C(NO)C(Cc1cccc(Oc2ccccc2)c1)C(=O)N(CCc1ccccc1)Cc1ccccc1` (stereo unspecified), the inhibition in test [2] turned out to be 67%; in test [3], 38%.

As for `CC(C)CC(C(=O)NO)C(=O)N1CCC2(CC1)C(=O)NCN2c1ccccc1` (stereo unspecified), the inhibition in test [2] turned out to be 26%; in test [3], 7%.

Regarding `O=C(NO)C(Cc1cccc(Oc2ccccc2)c1)C(=O)NCCC(c1ccccc1)c1ccccc1` (stereo unspecified), the inhibition is 59% in test [2] and 50% in test [3].

Turning to `CN(CCCNC(=O)C(N)C(=O)NO)c1ccccc1` (stereo unspecified), the results for the inhibition in test [2] and in test [3] were 18% and 3%, respectively.

As to `CN(CCCCc1ccccc1)C(=O)C(Cc1cccc(Oc2ccccc2)c1)C(=O)NO` (stereo unspecified), the inhibition in test [2] was 95%; in test [3], 80%.

Regarding `O=C(CC(=O)N1CCC2(CC1)C(=O)NCN2c1ccccc1)NO`, the inhibition in test [2] came to 19%; in test [3] it was 5%.

Take `O=C(NO)C(Cc1cccc(Oc2ccccc2)c1)C(=O)NC1CCN(Cc2ccccc2)CC1` (stereo unspecified): the inhibition came to 72% in test [2] and 5% in test [3].

With `Cc1ccccc1CNC(=O)C(Cc1cccc(Oc2ccccc2)c1)C(=O)NO` (stereo unspecified), the inhibition in test [2] is 86%; in test [3] it was 99%.

In the case of `NC(C(=O)NO)C(=O)NCCCCc1ccccc1` (stereo unspecified), the inhibition in test [2] was determined as 42%; in test [3], 56%.

As to `CC(C)CN(CCCCc1ccccc1)C(=O)CC(=O)NO`, the figures for the inhibition in test [2] and in test [3] were 45% and 22%, respectively.

With `CC(C)CC(C(=O)NO)C(=O)NCCC(c1ccccc1)c1ccccc1` (stereo unspecified), the inhibition came out at 102% in test [2] and 76% in test [3].

Take `O=C(NO)C(Cc1cccc(Oc2ccccc2)c1)C(=O)N1CCN(Cc2ccc3c(c2)OCO3)CC1` (stereo unspecified): the inhibition in test [2] came to 31%; in test [3], 97%.

Regarding `NC(C(=O)NO)C(=O)N1CCc2ccccc2C1` (stereo unspecified), the inhibition is 32% in test [2] and 49% in test [3].

In the case of `CN(Cc1ccccc1)C(=O)CC(=O)NO`, the results for the inhibition in test [2] and in test [3] were 9% and -4%, respectively.

Consider `CC(C)CC(C(=O)NO)C(=O)N(C)CCCCc1ccccc1` (stereo unspecified), for which the inhibition in test [2] was 20%; in test [3] it was 2%.

As for `NC(C(=O)NO)C(=O)N1CCN(Cc2ccccc2)CC1` (stereo unspecified), the inhibition was -5% in test [2] and 18% in test [3].

In test [1], `O=C(NO)C(Cc1ccccc1)C(=O)NCC(c1ccccc1)c1ccccc1` (stereo unspecified) yielded an IC50 of 5360 nM.

As for `NC(C(=O)NO)C(=O)N1CCN(Cc2ccc3c(c2)OCO3)CC1` (stereo unspecified), the inhibition is 23% in test [2] and -3% in test [3].

Consider `CC(C)CN(CCCCc1ccccc1)C(=O)C(N)C(=O)NO` (stereo unspecified), for which the inhibition in test [2] is -1%; in test [3], 37%.

Regarding `CC(C)CC(C(=O)NO)C(=O)NCCc1ccccn1` (stereo unspecified), the inhibition in test [2] came to 86%; in test [3], 30%.

As to `O=C(CC(=O)NCCC(c1ccccc1)c1ccccc1)NO`, the inhibition in test [2] came to 87%; in test [3], 50%.

Take `Cc1ccccc1CNC(=O)C(CC(C)C)C(=O)NO` (stereo unspecified): the inhibition in test [2] is 98%; in test [3] it was 88%.

As to `CC(C)CC(C(=O)NO)C(=O)NCc1cccnc1` (stereo unspecified), the inhibition in test [2] was 30%; in test [3], -4%.

Turning to `O=C(CC(=O)NCCc1ccccn1)NO`, the inhibition in test [2] is 16%; in test [3] it was -2%.

With `CC(C)CC(C(=O)NO)C(=O)NC1Cc2ccccc2C1` (stereo unspecified), the inhibition was found to be 93% in test [2] and 61% in test [3].

Take `O=C(CC(=O)NCc1ccc(C(F)(F)F)cc1)NO`: the inhibition was 40% in test [2] and 1% in test [3].

Consider `O=C(CC(=O)N(CCc1ccccc1)Cc1ccccc1)NO`, for which the inhibition in test [2] was 32%; in test [3] it was 5%.

In test [1], `O=C(NO)C(Cc1ccccc1)C(=O)NCc1cccc2ccccc12` (stereo unspecified) returned an IC50 of 107 nM.

Turning to `NC(C(=O)NO)C(=O)N1CCN(C(c2ccccc2)c2ccccc2)CC1` (stereo unspecified), the figures for the inhibition in test [2] and in test [3] were 10% and -5%, respectively.

Regarding `O=C(NO)C(Cc1ccccc1)C(=O)N(CCc1ccccc1)Cc1ccccc1` (stereo unspecified), the values for the inhibition in test [2] and in test [3] were 56% and 75%, respectively.

On to `O=C(NO)C(Cc1cccc(Oc2ccccc2)c1)C(=O)NCc1cccc(-c2ccccc2)c1` (stereo unspecified), for which the inhibition in test [2] was determined as 81%; in test [3], 41%.

In the case of `NC(C(=O)NO)C(=O)NCc1ccccc1` (stereo unspecified), the results for the inhibition in test [2] and in test [3] were 77% and 10%, respectively.

Consider `O=C(CC(=O)NCCCCc1ccccc1)NO`, for which the inhibition was 36% in test [2] and 19% in test [3].

Take `CC(C)CC(C(=O)NO)C(=O)NCc1ccc(C(F)(F)F)cc1` (stereo unspecified): the results for the inhibition in test [2] and in test [3] were 45% and 24%, respectively.

In the case of `CN(CCCCc1ccccc1)C(=O)C(Cc1ccccc1)C(=O)NO` (stereo unspecified), the inhibition in test [2] was 53%; in test [3], 76%.

Consider `O=C(NO)C(Cc1cccc(Oc2ccccc2)c1)C(=O)NC1Cc2ccccc2C1` (stereo unspecified), for which the inhibition was 72% in test [2] and 43% in test [3].

For the compound `COc1cccc(CC(C(=O)NO)C(=O)NCc2cccc(Oc3ccccc3)c2)c1` (stereo unspecified), the inhibition in test [2] is 69%; in test [3], 68%.
